Like-named read-outs stand apart in the source and are kept apart here.

Broadly, the Ki is the equilibrium dissociation constant of an inhibitor or competing ligand from its target. One may read the logD as the decadic logarithm of the distribution of all forms, ionised or not, between an organic phase and buffer at a given pH.

The target of series [1] is T1, human cerebellum TSPO, HAB genotype (Homo sapiens, UniProt P30536). In words: [3H]PK11195 binding assay, human cerebellum homogenates, HAB genotype. The note with it: for lipE HAB: lipE = pKi – logD.
T1 sequence (P30536 whole entry): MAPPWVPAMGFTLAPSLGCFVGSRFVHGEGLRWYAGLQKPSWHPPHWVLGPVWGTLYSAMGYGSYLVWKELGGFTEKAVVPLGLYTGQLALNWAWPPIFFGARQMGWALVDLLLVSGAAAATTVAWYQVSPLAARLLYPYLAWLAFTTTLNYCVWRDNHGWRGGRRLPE
For series [2], the target named is T2, TSPO in rat kidney (Rattus norvegicus, UniProt P16257). In words: [3H]PK11195 displacement binding, rat kidney membranes. As to conditions: for lipE rat kidney: lipE = pKi – logD.
A further series in a line: Measurement of logD. The series is classed as physicochemical. The note with it: for logD7.4: n-octanol / sodium phosphate buffer pH 7.4, RT, n = 6; for logD: n-octanol/sodium phosphate buffer, pH 7.4. Summed up: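 Shake-flask partition of each radiolabelled test compound between 1-octanol and sodium phosphate buffer (pH 7.4) at room temperature; logD taken from the distribution coefficient of radioactivity between the two phases.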

The target of series [3] is TSPO in human U87MG cells (Homo sapiens, UniProt P30536). In words: [3H]PK11195 displacement binding, human U87MG cell membranes. As to conditions: for lipE human U87MG: lipE = pKi – logD.
TSPO in human U87MG cells, sequence (P30536 whole entry): as above
For series [4], the target named is T3, human cerebellum TSPO, LAB genotype (Homo sapiens, UniProt P30536). In words: [3H]PK11195 binding assay, human cerebellum homogenates, LAB genotype.
T3 sequence (P30536 2-169): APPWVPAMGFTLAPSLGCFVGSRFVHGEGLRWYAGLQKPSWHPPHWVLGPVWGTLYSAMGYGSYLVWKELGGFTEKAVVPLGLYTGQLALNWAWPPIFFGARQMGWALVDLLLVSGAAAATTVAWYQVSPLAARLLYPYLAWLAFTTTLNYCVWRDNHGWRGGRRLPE
The subject of series [5] is human cerebellum TSPO, LAB genotype. Described as above. The note with it: human cerebellum genotype sensitivity in vitro.
The next series has as its target TSPO in the mouse brain (Mus musculus, UniProt P50637). In words: PET imaging of radioligands in mouse brain, baseline and PK11195 preblock. Type of series: in vivo.
For series [6] the following is noted: cited from earlier work.
Series [7] has as its target T1, human cerebellum TSPO, HAB genotype. The note with it: cited from earlier work.
For series [8], the target named is T3, human cerebellum TSPO, LAB genotype. The note with it: read-out: LAB Ki; cited from earlier work.
The test system of series [9] is human cerebellum TSPO, LAB genotype. The note with it: cited from earlier work.
For series [10], the target named is T2, TSPO in rat kidney. The note with it: cited from earlier work.
[11] abbreviates: read-out: HAB Ki, human cerebellum, three HAB subjects, 1 h at 37 °C.
[12] abbreviates: read-out: rat kidney Ki, [3H]PK11195 1 nM, 90 min at 0 °C, n = 3.
The mark [13] stands for this setting: read-out: human U87MG Ki, [3H]PK11195 1 nM, 90 min at 0 °C, n = 3.
[14] abbreviates: read-out: LAB Ki, human cerebellum, three LAB subjects, 1 h at 37 °C.
Where [15] appears, read: lipE = pKi – logD, data from ref 27.

For `CC[C@@H](C)N(C)C(=O)c1nc(-c2ccccc2F)c2ccccc2n1` [3a, (R)-(N-sec-Butyl)-4-(2-fluorophenyl)-N-methylquinazoline-2-carboxamide], in [1], the “lipE HAB” value is recorded as 5.01. For the same molecule, the Ki came to 9 ± 9.5 nM in series [1] (setting [11]), 4.19 ± 0.35 nM on TSPO in rat kidney [2] (setting [12]), 5.64 ± 0.66 nM in series [3] (setting [13]) and 25 ± 11.6 nM in series [4] (setting [14]). Besides, at TSPO in rat kidney [2], the lipE rat kidney is 5.34. This molecule registered a logD7.4 in the series “Measurement of logD” of 3.04 ± 0.03. In addition, the “lipE human U87MG” value in series [3] was 5.21. Further, the “LAB to HAB Ki ratio” value in series [5] came to 2.78.
Take `CC[C@@H](C)N(C)C(=O)c1nc(-c2ccc(F)cc2)c2ccccc2n1` [3c, (R)-(N-sec-Butyl)-4-(4-fluorophenyl)-N-methylquinazoline-2-carboxamide]: the “lipE HAB” value in series [1] worked out at 4.81. In addition, the Ki in [1] (setting [11]) amounted to 15.3 ± 10.3 nM; on TSPO in rat kidney [2] (setting [12]) it was 7.41 ± 0.82 nM; in series [3] (setting [13]), 7.03 ± 0.66 nM; in series [4] (setting [14]) it was 44.5 ± 34.4 nM. Moreover, the lipE rat kidney on TSPO in rat kidney [2] is 5.12. The molecule further had a logD7.4 in “Measurement of logD” of 3.01 ± 0.02. Also, the “lipE human U87MG” value in series [3] worked out at 5.14. In addition, the “LAB to HAB Ki ratio” value in series [5] is 2.91.
In the case of `CC[C@@H](C)N(C)C(=O)c1nc(-c2ccccc2C(F)(F)F)c2ccccc2n1` [3d, (R)-N-(sec-Butyl)-N-methyl-4-(2-(trifluoromethyl)phenyl)-quinazoline-2-carboxamide], the Ki in [1] was 6.8 ± 8.1 nM; at TSPO in rat kidney [2], 3.74 ± 0.1 nM; in [3], 3.18 ± 0.17 nM; in series [4], 37.1 ± 30.2 nM. The same molecule showed a lipE rat kidney on TSPO in rat kidney [2] of 5.18. In “Measurement of logD”, this molecule came in with a logD of 3.25 ± 0.03. Also, the “lipE human U87MG” value in [3] came out at 5.25. Further, the “LAB to HAB Ki ratio” value in series [5] is 5.46.
As for `CC[C@@H](C)N(C)C(=O)c1nc(-c2ccc(C(F)(F)F)cc2)c2ccccc2n1` [3f, (R)-N-(sec-Butyl)-N-methyl-4-(4-(trifluoromethyl)phenyl)-quinazoline-2-carboxamide], in series [1], the affinity corresponds to a Ki of 5 ± 3.9 nM and the “lipE HAB” value was found to be 4.37. In addition, at TSPO in rat kidney [2], the Ki is 4.39 ± 0.14 nM and the lipE rat kidney was determined as 4.43. In addition, the pH-dependent lipophilicity (logD) in “Measurement of logD” turned out to be 3.93 ± 0.01. In series [3], the affinity corresponds to a Ki of 2.42 ± 0.66 nM and the “lipE human U87MG” value came to 4.69. The molecule also registered an inhibitory constant (Ki) in series [4] of 4 ± 5 nM. For the same molecule, the “LAB to HAB Ki ratio” value in [5] is listed as 0.8.
For `CC[C@@H](C)N([11CH3])C(=O)c1nc(-c2ccccc2Cl)c2ccccc2n1` [[^11C]ER176], on TSPO in the mouse brain (PK11195 5 mg/kg i.v. preblock, baseline vs preblock, 80–100 min), the “blocking effect of PK11195 on brain uptake” value came out at 72%. The “peak radioactivity uptake in the brain” value at TSPO in the mouse brain (mouse whole brain, baseline, i.v. injection) is on record as “around 1.0 SUV”. On TSPO in the mouse brain (occupancy by carrier, estimated from brain concentration and molar activity), the “estimated brain TSPO occupancy at baseline” value was 2.6%.
In the series “Measurement of logD”, `CCC(C)N(C)C(=O)c1cc2ccccc2c(-c2ccccc2Cl)n1` (stereo not shown) [PK11195, reference compound] displayed a logD7.4 of 3.97 ± 0.02.
Regarding `CC[C@@H](C)N(C)C(=O)c1nc(-c2cccc(C(F)(F)F)c2)c2ccccc2n1` [3e, (R)-N-(sec-Butyl)-N-methyl-4-(3-(trifluoromethyl)phenyl)-quinazoline-2-carboxamide], in [1], affinity was put at a Ki of 18.6 ± 15.7 nM and the “lipE HAB” value is recorded as 4.02. On TSPO in rat kidney [2], affinity was put at a Ki of 1.44 ± 0.21 nM and the lipE rat kidney stood at 5.14. For the same molecule, the pH-dependent lipophilicity (logD) in the series “Measurement of logD” is 3.71 ± 0.03. Moreover, in series [3], the Ki was 1.19 ± 0.17 nM and the “lipE human U87MG” value came to 5.21. In series [4], this molecule displayed a Ki of 36.9 ± 38.5 nM. Further, the “LAB to HAB Ki ratio” value in series [5] was 1.98.
As to `CC[C@@H](C)N(C)C(=O)c1nc(-c2ccccc2Cl)c2ccccc2n1` [ER176, (R)-N-(sec-butyl)-4-(2-chlorophenyl)-N-methylquina-zoline-2-carboxamide], the logD7.4 in series [6] was 3.55 ± 0.02. In addition, in [7] (setting [15]), the “lipE HAB” value is on record as 5.28. Further, the Ki in [7] (read-out: HAB Ki) was 1.48 nM; in series [8], 1.89 nM; at TSPO in rat kidney [10] (read-out: rat kidney Ki), 3.1 ± 0.3 nM. Further, the “LAB to HAB Ki ratio” value in [9] was 1.28. Further, the lipE rat kidney at TSPO in rat kidney [10] (setting [15]) is 4.96.
`CC[C@@H](C)N(C)C(=O)c1nc(-c2cccc(F)c2)c2ccccc2n1` [3b, (R)-(N-sec-Butyl)-4-(3-fluorophenyl)-N-methylquinazoline-2-carboxamide]: the “lipE HAB” value in series [1] is on record as 4.95. The Ki in series [1] (setting [11]) stood at 9.1 ± 8.1 nM; on TSPO in rat kidney [2] (setting [12]), 5.17 ± 0.63 nM; in [3] (setting [13]), 5.09 ± 0.65 nM; in series [4] (setting [14]) it was 24.9 ± 12.7 nM. Besides, the lipE rat kidney at TSPO in rat kidney [2] is listed as 5.20. The logD7.4 in the series “Measurement of logD” came out at 3.09 ± 0.01. For the same molecule, the “lipE human U87MG” value in series [3] is given as 5.20. Besides, the “LAB to HAB Ki ratio” value in series [5] is reported as 2.74.
